Measured values taken from ChEMBL document CHEMBL4368871, “Flush with a flash: natural three-component antimicrobial combinations based on S-nitrosothiols, controlled superoxide formation and "domino" reactions leading to peroxynitrite” (Medchemcomm, 2018).
Active and inactive are the calls of the source. The calls are words filed in the database; no cut-off is given here.

How the values were obtained:
[1] = Induction of peroxynitrite anion generation assessed as peroxynitrite anion level in presence of riboflavin by DHR-123 indicator based spectrofluorometric method; type: functional
Procedure, shortened: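 Peroxynitrite was generated by the S-nitrosothiol with riboflavin (250, 500, 1000 μM) illuminated by a standard lamp (0.6 Lumen, 310 K), followed over 2–24 h. It was detected by oxidation of dihydrorhodamine 123 to fluorescent rhodamine 123, with excitation at 485 nm and emission at 530 nm.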

[2] = tested on: Steinernema feltiae; experiment: Nematocidal activity against Steinernema feltiae assessed as nematode viability at 250 to 1000 uM measured up to 24 hrs in presence of xanthine/xanthine oxidase; type: functional
[3] = tested on: Steinernema feltiae; experiment: Nematocidal activity against Steinernema feltiae assessed as nematode viability at 250 to 1000 uM measured up to 24 hrs in presence of xanthine oxidase; type: functional
[4] = tested on: Candida tropicalis; experiment: Antimicrobial activity against Candida tropicalis assessed as reduction in microbial growth at 250 to 1000 uM measured up to 24 hrs in presence of xanthine/xanthine oxidase; type: functional, organism-based
Procedure, shortened: (§1)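 Xanthine (400 μM) and xanthine oxidase (50 mU mL–1) were combined with the S-nitrosothiol at 250, 500 and 1000 μM. Growth was read as optical density at 570 nm at 0 h and after 24 h at 37 °C. Controls were medium plus organism (negative) and penicillin/streptomycin/amphotericin B (positive). Runs were in triplicate on three occasions (n = 9), analysed by one-way ANOVA.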

[5] = tested on: Escherichia coli; experiment: Dark toxicity against Escherichia coli at 250 to 1000 uM in presence of riboflavin measured up to 24 hrs; type: organism-based; settings: in vivo
Procedure, shortened: (§2)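 E. coli was treated with the riboflavin (250, 500, 1000 μM) plus RSNO (250–1000 μM) system and incubated 24 h at 37 °C in the dark. Growth was read as OD at 570 nm at 0 and 24 h. Medium-only and antibiotic-mix controls were included, plus riboflavin and RSNO dilution controls. Triplicates on three occasions (n = 9).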

[6] = tested on: Escherichia coli; experiment: Antimicrobial activity against Escherichia coli assessed as reduction in microbial growth measured up to 24 hrs in presence of riboflavin under day light exposure; type: functional, organism-based
Procedure, shortened: (§3)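 E. coli was exposed to riboflavin (250, 500, 1000 μM) plus the S-nitrosothiol at 250, 500 or 1000 μM. Incubation was 24 h at 37 °C under a daylight LED (0.6 Lumen). Growth was read as OD at 570 nm at 0 h and 24 h. Controls were medium plus organism, antibiotic/antifungal mix, and riboflavin or RSNO alone. Triplicates on three occasions (n = 9), one-way ANOVA.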

[7] = tested on: Steinernema feltiae; experiment: Nematocidal activity against Steinernema feltiae at 250 to 1000 uM in presence of riboflavin measured under dark condition up to 24 hrs; type: functional, organism-based
Procedure, shortened: (§4)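 S. feltiae nematodes were exposed to riboflavin (500 or 1000 μM) with the S-nitrosothiol, incubated 24 h at 37 °C without light. Controls were medium plus nematodes (negative), penicillin/streptomycin/amphotericin B (positive), and 1000 μM riboflavin or RSNO alone. Triplicates on three occasions (n = 9).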

[8] = Induction of peroxynitrite anion generation assessed as peroxynitrite anion level in presence of xanthine/xanthine oxidase by DHR-123 indicator based spectrofluorometric method; type: functional
Procedure, shortened: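 Peroxynitrite was generated by the S-nitrosothiol with xanthine (400 μM) and xanthine oxidase (50 mU mL–1), the reaction being started by adding substrate or enzyme. It was quantified spectrofluorometrically by dihydrorhodamine 123 oxidation to rhodamine 123, with excitation at 485 nm and emission at 530 nm.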

[9] = tested on: Steinernema feltiae; experiment: Nematocidal activity against Steinernema feltiae at 250 to 1000 uM measured under dark condition up to 24 hrs; type: functional, organism-based; procedure, shortened: as §4
[10] = tested on: Saccharomyces cerevisiae; experiment: Antimicrobial activity against Saccharomyces cerevisiae assessed as microbial growth at 250 to 1000 uM measured up to 24 hrs in presence of xanthine/xanthine oxidase; type: functional; procedure, shortened: as §1
[11] = tested on: Escherichia coli; experiment: Dark toxicity against Escherichia coli at 250 to 1000 uM measured under dark condition up to 24 hrs; type: organism-based; settings: in vivo; procedure, shortened: as §2
[12] = tested on: Bacillus cereus; experiment: Antimicrobial activity against Bacillus cereus assessed as microbial growth at 250 to 1000 uM measured up to 24 hrs in presence of xanthine/xanthine oxidase; type: functional; procedure, shortened: as §1
[13] = tested on: Escherichia coli; experiment: Antimicrobial activity against Escherichia coli assessed as microbial growth at 250 to 1000 uM measured up to 24 hrs in presence of riboflavin under day light exposure relative to control; type: functional; procedure, shortened: as §3

Row | Activity [8] [µM] | SMILES | Activity [1] [µM] | Activity [2] [%] | Activity [3] [%] | Activity [4] | Activity [5] | Activity [6] | Activity [7] | Activity [9] | Activity [10] | Activity [11] | Activity [12] | Activity [13] [%]
1 | 17.1 | N[C@@H](CCC(=O)N[C@@H](CSN=O)C(=O)NCC(=O)O)C(=O)O [S-NITROSOGLUTATHIONE] | 18.9 | <10 | 50 | inactive | Non-Toxic | Dose-dependent effect | inactive | inactive | 9% | Non-Toxic | 6% | 20
2 | 15.4 | CC(=O)N[C@@H](C(=O)O)C(C)(C)SN=O | 20.4 | <10 | 50 | inactive | – | Dose-dependent effect | – | – | Active | – | Active | –
